Tests used:
Mus musculus [1] = experiment: Toxicity in mouse P388 cells allografted CD2F1 mouse assessed as body weight loss at 25 mg/kg, ip of total 9 doses starting 24 hrs post tumor inoculation measured on day 5 of inoculation relative to control; assay type: organism-based; parameters: dose 25 mg/kg, route intraperitoneal; conditions: in vivo
Procedure, shortened: (§1)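 Male CD2F1 mice inoculated ip with 6×10^6 P388 leukemia cells. Compounds given ip as distilled water–Tween 80 suspension, nine daily doses starting 24 h after inoculation; six mice per dose group. Treated-minus-control body-weight change (T − C) and toxicity-day survivors recorded on day 5 (4 days after first dose).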

Mus musculus [2] = experiment: Toxicity in mouse P388 cells allografted CD2F1 mouse assessed as body weight loss at 200 mg/kg, ip of total 9 doses starting 24 hrs post tumor inoculation measured on day 5 of inoculation relative to control; assay type: organism-based; parameters: dose 200 mg/kg, route intraperitoneal; conditions: in vivo; procedure, shortened: as §1
Mus musculus [3] = experiment: Toxicity in mouse P388 cells allografted CD2F1 mouse assessed as mouse survival at 100 mg/kg, ip of total 9 doses starting 24 hrs post tumor inoculation measured on day 5 of inoculation relative to control; assay type: organism-based; parameters: dose 100 mg/kg, route intraperitoneal; conditions: in vivo
Procedure, shortened: (§2)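 Male CD2F1 mice bearing ip P388 leukemia (6×10^6 cells) were dosed ip with nine daily doses in distilled water–Tween 80 suspension, starting 24 h after inoculation. Survivors per group of 6 were counted on day 5, i.e. 4 days after the first dose. Body-weight change of treated minus control mice was also recorded.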

Mus musculus [4] = experiment: Toxicity in mouse P388 cells allografted CD2F1 mouse assessed as body weight loss at 12.5 mg/kg, ip of total 9 doses starting 24 hrs post tumor inoculation measured on day 5 of inoculation relative to control; assay type: organism-based; parameters: dose 12.5 mg/kg, route intraperitoneal; conditions: in vivo; procedure, shortened: as §1
Mus musculus [5] = experiment: Toxicity in mouse P388 cells allografted CD2F1 mouse assessed as mouse survival at 12.5 mg/kg, ip of total 9 doses starting 24 hrs post tumor inoculation measured on day 5 of inoculation relative to control; assay type: organism-based; parameters: dose 12.5 mg/kg, route intraperitoneal; conditions: in vivo; procedure, shortened: as §2
Mus musculus [6] = experiment: Toxicity in mouse P388 cells allografted CD2F1 mouse assessed as body weight loss at 50 mg/kg, ip of total 9 doses starting 24 hrs post tumor inoculation measured on day 5 of inoculation relative to control; assay type: organism-based; parameters: dose 50 mg/kg, route intraperitoneal; conditions: in vivo; procedure, shortened: as §1
Mus musculus [7] = experiment: Toxicity in mouse P388 cells allografted CD2F1 mouse assessed as mouse survival at 200 mg/kg, ip of total 9 doses starting 24 hrs post tumor inoculation measured on day 5 of inoculation relative to control; assay type: organism-based; parameters: dose 200 mg/kg, route intraperitoneal; conditions: in vivo; procedure, shortened: as §2
Mus musculus [8] = experiment: Toxicity in mouse P388 cells allografted CD2F1 mouse assessed as body weight loss at 100 mg/kg, ip of total 9 doses starting 24 hrs post tumor inoculation measured on day 5 of inoculation relative to control; assay type: organism-based; parameters: dose 100 mg/kg, route intraperitoneal; conditions: in vivo; procedure, shortened: as §1
P388 [9] = experiment: Antitumor activity against mouse P388 cells allografted in CD2F1 mouse assessed as increase in mouse survival at 200 mg/kg, ip of total 9 doses starting 24 hrs post tumor inoculation measured on day 5 of inoculation relative to control; assay type: functional; conditions: route intraperitoneal
Procedure, shortened: (§3)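 Male CD2F1 mice inoculated ip with 6×10^6 P388 leukemia cells. Dosing was ip as a suspension in distilled water–Tween 80, nine daily doses starting 24 h after inoculation. Activity was read as median survival time of treated vs control mice (% T/C); % T/C ≥ 120 was considered significant. Groups were 6 mice.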

Mus musculus [10] = experiment: Toxicity in mouse P388 cells allografted CD2F1 mouse assessed as mouse survival at 50 mg/kg, ip of total 9 doses starting 24 hrs post tumor inoculation measured on day 5 of inoculation relative to control; assay type: organism-based; parameters: dose 50 mg/kg, route intraperitoneal; conditions: in vivo; procedure, shortened: as §2
Mus musculus [11] = experiment: Toxicity in mouse P388 cells allografted CD2F1 mouse assessed as mouse survival at 25 mg/kg, ip of total 9 doses starting 24 hrs post tumor inoculation measured on day 5 of inoculation relative to control; assay type: organism-based; parameters: dose 25 mg/kg, route intraperitoneal; conditions: in vivo; procedure, shortened: as §2
P388 [12] = experiment: Antitumor activity against mouse P388 cells allografted in CD2F1 mouse assessed as increase in mouse survival at 12.5 mg/kg, ip of total 9 doses starting 24 hrs post tumor inoculation measured on day 5 of inoculation relative to control; assay type: functional; conditions: route intraperitoneal; procedure, shortened: as §3
P388 [13] = experiment: Antitumor activity against mouse P388 cells allografted in CD2F1 mouse assessed as increase in mouse survival at 100 mg/kg, ip of total 9 doses starting 24 hrs post tumor inoculation measured on day 5 of inoculation relative to control; assay type: functional; conditions: route intraperitoneal; procedure, shortened: as §3
P388 [14] = experiment: Antitumor activity against mouse P388 cells allografted in CD2F1 mouse assessed as increase in mouse survival at 25 mg/kg, ip of total 9 doses starting 24 hrs post tumor inoculation measured on day 5 of inoculation relative to control; assay type: functional; conditions: route intraperitoneal; procedure, shortened: as §3
P388 [15] = experiment: Antitumor activity against mouse P388 cells allografted in CD2F1 mouse assessed as increase in mouse survival at 50 mg/kg, ip of total 9 doses starting 24 hrs post tumor inoculation measured on day 5 of inoculation relative to control; assay type: functional; conditions: route intraperitoneal; procedure, shortened: as §3
Mus musculus [16] = experiment: Toxicity in mouse P388 cells allografted CD2F1 mouse assessed as mouse survival at 7.5 mg/kg, ip of total 9 doses starting 24 hrs post tumor inoculation measured on day 5 of inoculation relative to control; assay type: organism-based; parameters: dose 7.5 mg/kg, route intraperitoneal; conditions: in vivo; procedure, shortened: as §2
Mus musculus [17] = experiment: Toxicity in mouse P388 cells allografted CD2F1 mouse assessed as body weight loss at 30 mg/kg, ip of total 9 doses starting 24 hrs post tumor inoculation measured on day 5 of inoculation relative to control; assay type: organism-based; parameters: dose 30 mg/kg, route intraperitoneal; conditions: in vivo; procedure, shortened: as §1
Mus musculus [18] = experiment: Toxicity in mouse P388 cells allografted CD2F1 mouse assessed as body weight loss at 1.88 mg/kg, ip of total 9 doses starting 24 hrs post tumor inoculation measured on day 5 of inoculation relative to control; assay type: organism-based; parameters: dose 1.88 mg/kg, route intraperitoneal; conditions: in vivo; procedure, shortened: as §1
Mus musculus [19] = experiment: Toxicity in mouse P388 cells allografted CD2F1 mouse assessed as mouse survival at 1.88 mg/kg, ip of total 9 doses starting 24 hrs post tumor inoculation measured on day 5 of inoculation relative to control; assay type: organism-based; parameters: dose 1.88 mg/kg, route intraperitoneal; conditions: in vivo; procedure, shortened: as §2
Mus musculus [20] = experiment: Toxicity in mouse P388 cells allografted CD2F1 mouse assessed as body weight loss at 15 mg/kg, ip of total 9 doses starting 24 hrs post tumor inoculation measured on day 5 of inoculation relative to control; assay type: organism-based; parameters: dose 15 mg/kg, route intraperitoneal; conditions: in vivo; procedure, shortened: as §1
P388 [21] = experiment: Antitumor activity against mouse P388 cells allografted in CD2F1 mouse assessed as increase in mouse survival at 15 mg/kg, ip of total 9 doses starting 24 hrs post tumor inoculation measured on day 5 of inoculation relative to control; assay type: functional; conditions: route intraperitoneal; procedure, shortened: as §3
P388 [22] = experiment: Antitumor activity against mouse P388 cells allografted in CD2F1 mouse assessed as increase in mouse survival at 7.5 mg/kg, ip of total 9 doses starting 24 hrs post tumor inoculation measured on day 5 of inoculation relative to control; assay type: functional; conditions: route intraperitoneal; procedure, shortened: as §3
Mus musculus [23] = experiment: Toxicity in mouse P388 cells allografted CD2F1 mouse assessed as body weight loss at 3.75 mg/kg, ip of total 9 doses starting 24 hrs post tumor inoculation measured on day 5 of inoculation relative to control; assay type: organism-based; parameters: dose 3.75 mg/kg, route intraperitoneal; conditions: in vivo; procedure, shortened: as §1
Mus musculus [24] = experiment: Toxicity in mouse P388 cells allografted CD2F1 mouse assessed as mouse survival at 15 mg/kg, ip of total 9 doses starting 24 hrs post tumor inoculation measured on day 5 of inoculation relative to control; assay type: organism-based; parameters: dose 15 mg/kg, route intraperitoneal; conditions: in vivo; procedure, shortened: as §2
P388 [25] = experiment: Antitumor activity against mouse P388 cells allografted in CD2F1 mouse assessed as increase in mouse survival at 1.88 mg/kg, ip of total 9 doses starting 24 hrs post tumor inoculation measured on day 5 of inoculation relative to control; assay type: functional; conditions: route intraperitoneal; procedure, shortened: as §3
Mus musculus [26] = experiment: Toxicity in mouse P388 cells allografted CD2F1 mouse assessed as body weight loss at 7.5 mg/kg, ip of total 9 doses starting 24 hrs post tumor inoculation measured on day 5 of inoculation relative to control; assay type: organism-based; parameters: dose 7.5 mg/kg, route intraperitoneal; conditions: in vivo; procedure, shortened: as §1
P388 [27] = experiment: Antitumor activity against mouse P388 cells allografted in CD2F1 mouse assessed as increase in mouse survival at 30 mg/kg, ip of total 9 doses starting 24 hrs post tumor inoculation measured on day 5 of inoculation relative to control; assay type: functional; conditions: route intraperitoneal; procedure, shortened: as §3
P388 [28] = experiment: Antitumor activity against mouse P388 cells allografted in CD2F1 mouse assessed as increase in mouse survival at 3.75 mg/kg, ip of total 9 doses starting 24 hrs post tumor inoculation measured on day 5 of inoculation relative to control; assay type: functional; conditions: route intraperitoneal; procedure, shortened: as §3
Mus musculus [29] = experiment: Toxicity in mouse P388 cells allografted CD2F1 mouse assessed as mouse survival at 3.75 mg/kg, ip of total 9 doses starting 24 hrs post tumor inoculation measured on day 5 of inoculation relative to control; assay type: organism-based; parameters: dose 3.75 mg/kg, route intraperitoneal; conditions: in vivo; procedure, shortened: as §2
Mus musculus [30] = experiment: Toxicity in mouse P388 cells allografted CD2F1 mouse assessed as mouse survival at 30 mg/kg, ip of total 9 doses starting 24 hrs post tumor inoculation measured on day 5 of inoculation relative to control; assay type: organism-based; parameters: dose 30 mg/kg, route intraperitoneal; conditions: in vivo; procedure, shortened: as §2

| SMILES | Activity (Mus musculus [1]) [g] | Activity (Mus musculus [2]) [g] | Activity (Mus musculus [3]) | Activity (Mus musculus [4]) [g] | Activity (Mus musculus [5]) | Activity (Mus musculus [6]) [g] | Activity (Mus musculus [7]) | Activity (Mus musculus [8]) [g] | T/C (P388 [9]) [%] | Activity (Mus musculus [10]) | Activity (Mus musculus [11]) | T/C (P388 [12]) [%] | T/C (P388 [13]) [%] | T/C (P388 [14]) [%] | T/C (P388 [15]) [%] | other results |
| --- | --- | --- | --- | --- | --- | --- | --- | --- | --- | --- | --- | --- | --- | --- | --- | --- |
| CNC(=O)OCc1c(COC(=O)NC)c(-c2ccc(Sc3ccccc3)cc2)n(C)c1C | 2.1 | 3 | Non-toxic | 0.9 | Non-toxic | 2.1 | Non-toxic | 3.3 | 108 | Non-toxic | Non-toxic | 142 | 171 | 146 | 162 | – |
| CNC(=O)OCc1c(COC(=O)NC)c(-c2ccc(-c3ccccc3)cc2)n(C)c1C | – | – | – | – | – | – | – | – | – | – | – | – | – | – | – | Activity (Mus musculus [16]): Non-toxic; Activity (Mus musculus [17]): 3.6 g; Activity (Mus musculus [18]): 0.6 g; Activity (Mus musculus [19]): Non-toxic; Activity (Mus musculus [20]): 3.1 g; T/C (P388 [21]): 153%; T/C (P388 [22]): 144%; Activity (Mus musculus [23]): 1.3 g; Activity (Mus musculus [24]): Non-toxic; T/C (P388 [25]): 135%; Activity (Mus musculus [26]): 2.2 g; T/C (P388 [27]): 144%; T/C (P388 [28]): 144%; Activity (Mus musculus [29]): Non-toxic; Activity (Mus musculus [30]): Non-toxic |
| CNC(=O)OCc1c(COC(=O)NC)c(-c2ccc(S(C)(=O)=O)cc2)n(C)c1C | 0.8 | 3.7 | Non-toxic | 0.4 | Non-toxic | 1.1 | Non-toxic | 2.1 | 198 | Non-toxic | Non-toxic | 136 | 180 | 144 | 162 | – |

Source: ChEMBL document CHEMBL3243962, “Antileukemic activity of derivatives of 1,2-dimethyl-3,4-bis(hydroxymethyl)-5-phenylpyrrole bis(N-methylcarbamate)” (J Med Chem, 1979)
